Data on 24 compounds can be found in ChEMBL document CHEMBL2046286, “Deconstructing 14-phenylpropyloxymetopon: minimal requirements for binding to mu opioid receptors” (Bioorg Med Chem, 2012).

Format in all cases: tissue-based
One test has as its target Mu-type opioid receptor (Rattus norvegicus, UniProt P33535). Nature of the test: (§1) Displacement of [3H]DAMGO from mu opioid receptor in rat brain homogenate after 1 hr by liquid scintillation counting. Summed up: (§2)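 Competition with 12 concentrations of test compound, 1 h at 25°C; terminated by rapid vacuum filtration through GF/B filters presoaked in 0.5% polyethyleneimine. Bound radioactivity counted by liquid scintillation; Ki by Cheng-Prusoff.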
For orientation: In a radioligand displacement assay an active substance lowers the binding of a labelled ligand.

The target of test [1] is Kappa-type opioid receptor (Rattus norvegicus, UniProt P34975). Nature of the test: (§3) Displacement of [3H]U69593 from kappa opioid receptor in rat brain homogenate after 1 hr by liquid scintillation counting.
Kappa-type opioid receptor, sequence (P34975 whole entry): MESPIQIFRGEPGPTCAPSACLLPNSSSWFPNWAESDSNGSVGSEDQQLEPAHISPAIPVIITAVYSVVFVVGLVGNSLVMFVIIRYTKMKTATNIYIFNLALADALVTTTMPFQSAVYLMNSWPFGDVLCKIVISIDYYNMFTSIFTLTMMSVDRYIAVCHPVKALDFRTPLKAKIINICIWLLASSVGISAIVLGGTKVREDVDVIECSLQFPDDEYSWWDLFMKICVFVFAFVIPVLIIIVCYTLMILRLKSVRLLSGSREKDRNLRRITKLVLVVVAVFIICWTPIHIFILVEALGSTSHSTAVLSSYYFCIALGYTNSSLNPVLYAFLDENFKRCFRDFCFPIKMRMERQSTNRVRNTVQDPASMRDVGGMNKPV
Test [2] has as its target Delta-type opioid receptor (Rattus norvegicus, UniProt P33533). The experiment in a line: (§4) Displacement of [3H]DPDPE from delta opioid receptor in rat brain homogenate after 1 hr by liquid scintillation counting.
The target of test [3] is Delta-type opioid receptor (Rattus norvegicus) (UniProt P33533). The description is as §4.
Delta-type opioid receptor (Rattus norvegicus), sequence (P33533 whole entry): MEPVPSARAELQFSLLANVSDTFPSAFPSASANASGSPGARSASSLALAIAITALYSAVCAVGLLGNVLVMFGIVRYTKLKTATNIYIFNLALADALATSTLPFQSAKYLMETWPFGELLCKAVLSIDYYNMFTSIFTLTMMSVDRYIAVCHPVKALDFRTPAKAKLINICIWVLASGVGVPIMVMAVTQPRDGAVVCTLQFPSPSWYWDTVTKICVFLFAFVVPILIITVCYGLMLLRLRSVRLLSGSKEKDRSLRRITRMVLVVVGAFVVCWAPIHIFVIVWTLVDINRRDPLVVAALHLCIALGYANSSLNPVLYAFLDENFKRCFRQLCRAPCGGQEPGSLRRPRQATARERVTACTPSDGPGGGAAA
For test [4], the target named is Kappa-type opioid receptor (Rattus norvegicus) (UniProt P34975). The description is as §3.
Kappa-type opioid receptor (Rattus norvegicus), sequence (P34975 whole entry): as the sequence (P34975 whole entry) above
For test [5], the target named is Mu-type opioid receptor (Rattus norvegicus) (UniProt P33535). The test is described as §1. Summed up: as §2
Mu-type opioid receptor (Rattus norvegicus), sequence (P33535 whole entry): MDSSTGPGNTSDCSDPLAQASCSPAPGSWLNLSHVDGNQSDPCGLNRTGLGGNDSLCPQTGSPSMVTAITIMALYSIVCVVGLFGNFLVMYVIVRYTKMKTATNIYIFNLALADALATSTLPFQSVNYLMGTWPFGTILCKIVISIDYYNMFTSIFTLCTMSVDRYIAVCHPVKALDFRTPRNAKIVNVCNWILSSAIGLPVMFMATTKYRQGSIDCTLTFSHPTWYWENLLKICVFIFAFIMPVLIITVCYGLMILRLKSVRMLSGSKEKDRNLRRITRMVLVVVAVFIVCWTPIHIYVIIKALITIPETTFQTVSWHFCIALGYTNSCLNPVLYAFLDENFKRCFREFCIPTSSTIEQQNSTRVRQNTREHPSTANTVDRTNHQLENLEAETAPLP

Activity calls are given as the source filed them. The calls are words filed in the database; no cut-off is given here.

The term Ki denotes the dissociation constant of the complex between target and ligand, obtained from inhibition or displacement. High values mean a looser hold on the target, low ones a stronger hold on the target.

Mu-type opioid receptor, sequence (P33535 whole entry): as above
Delta-type opioid receptor, sequence (P33533 whole entry): as the sequence (P33533 whole entry) above

Turning to `CN(CCOCCCc1ccccc1)CCc1ccccc1`, the Ki at Mu-type opioid receptor was 2.31 µM; in test [1], > 10 µM.

For the compound `CN(CCOCCCc1ccccc1)Cc1ccccc1`, the inhibition constant Ki at Mu-type opioid receptor was 2.76 µM; in test [2], > 10 µM; in test [1] it was > 10 µM.

Regarding `C=CCN(CC=C)CCOCCCc1ccccc1`, the Ki at Mu-type opioid receptor is > 10 µM. In addition, the result in test [3] and in test [4] was inactive.

Take `c1ccc(CCCOCCN2CCCC2)cc1`: the outcome in test [5], in test [3] and in test [4] was inactive.

On to `CCCCN(CCCC)CCOC/C=C/c1ccccc1`, for which the Ki on Mu-type opioid receptor is 2.49 µM; in test [2] it was > 10 µM; in test [1], > 10 µM.

For the compound `CCN(CC)C(=O)COC/C=C/c1ccccc1`, the Ki at Mu-type opioid receptor was > 10 µM.

With `CCCN(CCC)CCOCCCc1ccccc1`, the Ki at Mu-type opioid receptor was > 10 µM.

With `C(=C\c1ccccc1)/COCCN1CCCCC1`, the result in test [5], in test [3] and in test [4] was inactive.

For `CN(CCCc1ccccc1)CCOCCCc1ccccc1`, the inhibition constant (Ki) on Mu-type opioid receptor is 1.52 µM; in test [2] it was 6.65 µM; in test [1] it was > 10 µM.

With `c1ccc(CCCOCCN2CCCCCC2)cc1`, the result in test [5], in test [3] and in test [4] was inactive.

For `CN(C)CCOCCCc1ccccc1`, at Mu-type opioid receptor, the inhibitory constant (Ki) was > 10 µM.

As for `C(=C\c1ccccc1)/COCCN1CCCC1`, the result in test [5], in test [3] and in test [4] was inactive.

In the case of `C(=C\c1ccccc1)/COCCN1CCCCCC1`, the inhibitory constant (Ki) on Mu-type opioid receptor was > 10 µM.

In the case of `CN(C)CCOC/C=C/c1ccccc1`, at Mu-type opioid receptor, the Ki is > 10 µM.

For the compound `CCN(CC)CCOC/C=C/c1ccccc1`, the inhibitory constant (Ki) on Mu-type opioid receptor is > 10 µM.

With `CCCCN(CCCC)CCOCCCc1ccccc1`, the Ki on Mu-type opioid receptor was 2.49 µM; in test [2], > 10 µM; in test [1], > 10 µM.

`CCN(CC)CCOCCCc1ccccc1`: the Ki on Mu-type opioid receptor was > 10 µM.

Consider `C=CCN(CC=C)CCOC/C=C/c1ccccc1`, for which, at Mu-type opioid receptor, the Ki is > 10 µM. In addition, the outcome in test [3] and in test [4] was inactive.

For the compound `CCCN(CCC)CCOC/C=C/c1ccccc1`, the Ki at Mu-type opioid receptor was > 10 µM.

As to `CN(CCCc1ccccc1)CCOC/C=C/c1ccccc1`, the inhibitory constant (Ki) in test [2] and in test [1] was > 10 µM each time.

For `CN(CCOC/C=C/c1ccccc1)CCc1ccccc1`, the Ki on Mu-type opioid receptor was 1.68 µM; in test [2], 6.85 µM; in test [1] it was > 10 µM.

Regarding `CCN(CC)C(=O)COCCCc1ccccc1`, at Mu-type opioid receptor, the Ki was > 10 µM.

`CN(CCOC/C=C/c1ccccc1)Cc1ccccc1`: the inhibition constant Ki on Mu-type opioid receptor is 3.04 µM; in test [2], > 10 µM; in test [1], > 10 µM.

Consider `c1ccc(CCCOCCN2CCCCC2)cc1`, for which the outcome in test [5], in test [3] and in test [4] was inactive.
